pIC50: −log10 of the molar value. Read-outs that look alike come from different tables or passages of the source.
Columns and labels:
[1] = system: pERK T202Y204 in HUVEC (with BSA); assay: Cell-based target inhibition assay, HUVEC, VEGF, pERK with BSA; set-up: species or system human; details: read-out: Cell-Based Target Inhibition Assays IC50, pERK T202Y204 (with BSA), activator VEGF, with BSA
PDGF-Rb = PDGF-Rb (Homo sapiens, UniProt P09619); assay: Biochemical inhibition profile, PDGF-Rb; details: read-out: Biochemical Inhibition Profile IC50, PDGF-Rb
Sequence of PDGF-Rb (P09619 33-1106): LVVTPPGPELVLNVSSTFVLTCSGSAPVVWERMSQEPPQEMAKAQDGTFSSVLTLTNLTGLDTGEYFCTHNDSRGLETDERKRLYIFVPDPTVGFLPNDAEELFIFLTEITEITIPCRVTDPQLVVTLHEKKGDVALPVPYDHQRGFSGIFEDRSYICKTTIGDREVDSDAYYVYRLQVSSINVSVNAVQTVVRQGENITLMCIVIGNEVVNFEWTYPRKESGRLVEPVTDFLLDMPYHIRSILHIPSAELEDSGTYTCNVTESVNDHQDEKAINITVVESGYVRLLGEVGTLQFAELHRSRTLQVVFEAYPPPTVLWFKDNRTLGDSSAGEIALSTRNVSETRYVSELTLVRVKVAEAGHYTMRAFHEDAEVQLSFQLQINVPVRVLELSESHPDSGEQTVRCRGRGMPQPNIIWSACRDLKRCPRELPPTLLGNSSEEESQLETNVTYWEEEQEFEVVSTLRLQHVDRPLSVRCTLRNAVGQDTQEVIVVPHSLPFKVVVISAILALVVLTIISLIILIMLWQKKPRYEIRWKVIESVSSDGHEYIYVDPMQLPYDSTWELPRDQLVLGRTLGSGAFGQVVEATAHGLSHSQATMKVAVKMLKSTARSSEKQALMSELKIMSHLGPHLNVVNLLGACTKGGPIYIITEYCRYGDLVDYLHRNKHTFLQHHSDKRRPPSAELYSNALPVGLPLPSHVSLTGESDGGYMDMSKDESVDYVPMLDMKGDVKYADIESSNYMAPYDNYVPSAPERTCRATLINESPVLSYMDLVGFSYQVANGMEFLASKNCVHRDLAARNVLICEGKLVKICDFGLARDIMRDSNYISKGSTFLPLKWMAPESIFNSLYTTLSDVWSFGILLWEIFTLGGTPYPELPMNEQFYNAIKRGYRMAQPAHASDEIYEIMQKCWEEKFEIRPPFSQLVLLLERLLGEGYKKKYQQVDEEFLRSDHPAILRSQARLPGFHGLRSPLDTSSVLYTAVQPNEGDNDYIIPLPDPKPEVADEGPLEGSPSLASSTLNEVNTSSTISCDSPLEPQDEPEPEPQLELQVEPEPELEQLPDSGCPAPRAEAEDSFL

RAF = assay: Biochemical inhibition profile, RAF; set-up: species or system Human; details: read-out: Biochemical Inhibition Profile IC50, RAF
pERK T202Y204 in HUVEC = assay: Cell-based target inhibition assay, HUVEC, VEGF, pERK; set-up: species or system human; details: read-out: Cell-Based Target Inhibition Assays IC50, pERK T202Y204, activator VEGF
cKIT = cKIT (Homo sapiens, UniProt P10721); assay: Biochemical inhibition profile, cKIT; details: read-out: Biochemical Inhibition Profile IC50, cKIT
AML blasts = assay: Antileukemia response assessment in patients; format: in vivo, human
Summary of the method: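 Response was judged by WHO criteria on bone marrow aspirates taken at baseline and after four weeks of daily oral dosing (two weeks after amendment). Peripheral blast counts were taken daily during the multidose visit. A sustained fall in peripheral blast counts lasting longer than four weeks also counted as a pharmacodynamic response.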

EPHB4 [2] = target: T1, EPHB4 (Homo sapiens, UniProt P54760); details: read-out: Cell-Based Target Inhibition Assays IC50, pEphB4 Y590/Y596; HEK293-Clone 25; stable over-expression of EphB4
T1 sequence (P54760 16-987): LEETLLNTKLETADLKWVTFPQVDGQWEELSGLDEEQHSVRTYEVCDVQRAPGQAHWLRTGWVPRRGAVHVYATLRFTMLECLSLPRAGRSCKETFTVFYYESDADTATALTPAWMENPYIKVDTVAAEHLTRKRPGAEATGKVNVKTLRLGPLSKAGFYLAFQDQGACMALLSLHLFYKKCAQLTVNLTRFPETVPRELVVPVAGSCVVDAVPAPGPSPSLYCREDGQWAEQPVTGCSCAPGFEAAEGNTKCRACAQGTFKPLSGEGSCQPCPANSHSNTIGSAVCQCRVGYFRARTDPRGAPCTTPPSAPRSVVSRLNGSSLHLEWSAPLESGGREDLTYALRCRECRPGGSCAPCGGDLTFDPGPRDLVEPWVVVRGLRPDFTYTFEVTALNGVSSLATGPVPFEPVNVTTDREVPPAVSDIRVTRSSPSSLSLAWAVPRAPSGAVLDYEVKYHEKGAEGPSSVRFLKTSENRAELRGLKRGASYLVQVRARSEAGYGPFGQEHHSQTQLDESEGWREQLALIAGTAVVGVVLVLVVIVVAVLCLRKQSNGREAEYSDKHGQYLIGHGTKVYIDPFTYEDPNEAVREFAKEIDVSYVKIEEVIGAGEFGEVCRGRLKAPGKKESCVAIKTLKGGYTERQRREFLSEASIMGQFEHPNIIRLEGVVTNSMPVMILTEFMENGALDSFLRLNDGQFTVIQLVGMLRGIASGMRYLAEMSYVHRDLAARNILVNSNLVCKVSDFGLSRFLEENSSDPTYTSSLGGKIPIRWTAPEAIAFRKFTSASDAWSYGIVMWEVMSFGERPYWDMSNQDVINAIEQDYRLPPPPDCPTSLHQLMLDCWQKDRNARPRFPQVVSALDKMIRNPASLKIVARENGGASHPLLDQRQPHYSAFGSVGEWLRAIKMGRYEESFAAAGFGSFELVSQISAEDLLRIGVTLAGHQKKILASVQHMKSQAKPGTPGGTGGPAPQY

p70S6K = p70S6K (Homo sapiens, UniProt P23443); assay: Biochemical inhibition profile, p70S6K; details: at 20 μM
Sequence of p70S6K (P23443 whole entry): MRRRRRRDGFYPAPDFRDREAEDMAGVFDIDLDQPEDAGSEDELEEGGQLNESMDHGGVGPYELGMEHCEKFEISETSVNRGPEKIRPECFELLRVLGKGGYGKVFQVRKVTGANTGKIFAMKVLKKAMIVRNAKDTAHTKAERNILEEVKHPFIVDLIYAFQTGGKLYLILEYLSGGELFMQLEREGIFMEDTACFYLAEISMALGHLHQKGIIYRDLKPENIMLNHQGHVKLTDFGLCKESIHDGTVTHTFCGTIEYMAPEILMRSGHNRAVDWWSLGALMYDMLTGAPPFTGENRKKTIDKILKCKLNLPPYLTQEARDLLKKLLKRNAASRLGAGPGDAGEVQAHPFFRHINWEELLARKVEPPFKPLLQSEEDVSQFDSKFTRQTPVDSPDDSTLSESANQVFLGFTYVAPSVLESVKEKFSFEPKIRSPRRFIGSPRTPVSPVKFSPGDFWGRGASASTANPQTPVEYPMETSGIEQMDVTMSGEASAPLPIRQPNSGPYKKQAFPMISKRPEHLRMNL

EPHA1 = EPHA1 (Homo sapiens, UniProt P21709); assay: Biochemical inhibition profile, EPHA1; details: read-out: Biochemical Inhibition Profile IC50, EPHA1
EPHA8 = EPHA8 (Homo sapiens, UniProt P29322); assay: Biochemical inhibition profile, EPHA8; details: read-out: Biochemical Inhibition Profile IC50, EPHA8
MV4-11 = assay: cells; format: cell-based; details: read-out: Cell-Based Antiproliferation Assay IC50; MV4-11; constitutively active (FLT3 ITD Mutation D835)
EPHA3 = EPHA3 (Homo sapiens, UniProt P29320); assay: Biochemical inhibition profile, EPHA3; details: read-out: Biochemical Inhibition Profile IC50, EPHA3
KDR = KDR (Homo sapiens, UniProt P35968); assay: Biochemical inhibition profile, KDR; details: read-out: Biochemical Inhibition Profile IC50, KDR
EPHA5 = EPHA5 (Homo sapiens, UniProt P54756); assay: Biochemical inhibition profile, EPHA5; details: read-out: Biochemical Inhibition Profile IC50, EPHA5
FLT4 = FLT4 (Homo sapiens, UniProt P35916); assay: Biochemical inhibition profile, FLT4; details: read-out: Biochemical Inhibition Profile IC50, FLT4
Sequence of FLT4 (P35916 25-1363): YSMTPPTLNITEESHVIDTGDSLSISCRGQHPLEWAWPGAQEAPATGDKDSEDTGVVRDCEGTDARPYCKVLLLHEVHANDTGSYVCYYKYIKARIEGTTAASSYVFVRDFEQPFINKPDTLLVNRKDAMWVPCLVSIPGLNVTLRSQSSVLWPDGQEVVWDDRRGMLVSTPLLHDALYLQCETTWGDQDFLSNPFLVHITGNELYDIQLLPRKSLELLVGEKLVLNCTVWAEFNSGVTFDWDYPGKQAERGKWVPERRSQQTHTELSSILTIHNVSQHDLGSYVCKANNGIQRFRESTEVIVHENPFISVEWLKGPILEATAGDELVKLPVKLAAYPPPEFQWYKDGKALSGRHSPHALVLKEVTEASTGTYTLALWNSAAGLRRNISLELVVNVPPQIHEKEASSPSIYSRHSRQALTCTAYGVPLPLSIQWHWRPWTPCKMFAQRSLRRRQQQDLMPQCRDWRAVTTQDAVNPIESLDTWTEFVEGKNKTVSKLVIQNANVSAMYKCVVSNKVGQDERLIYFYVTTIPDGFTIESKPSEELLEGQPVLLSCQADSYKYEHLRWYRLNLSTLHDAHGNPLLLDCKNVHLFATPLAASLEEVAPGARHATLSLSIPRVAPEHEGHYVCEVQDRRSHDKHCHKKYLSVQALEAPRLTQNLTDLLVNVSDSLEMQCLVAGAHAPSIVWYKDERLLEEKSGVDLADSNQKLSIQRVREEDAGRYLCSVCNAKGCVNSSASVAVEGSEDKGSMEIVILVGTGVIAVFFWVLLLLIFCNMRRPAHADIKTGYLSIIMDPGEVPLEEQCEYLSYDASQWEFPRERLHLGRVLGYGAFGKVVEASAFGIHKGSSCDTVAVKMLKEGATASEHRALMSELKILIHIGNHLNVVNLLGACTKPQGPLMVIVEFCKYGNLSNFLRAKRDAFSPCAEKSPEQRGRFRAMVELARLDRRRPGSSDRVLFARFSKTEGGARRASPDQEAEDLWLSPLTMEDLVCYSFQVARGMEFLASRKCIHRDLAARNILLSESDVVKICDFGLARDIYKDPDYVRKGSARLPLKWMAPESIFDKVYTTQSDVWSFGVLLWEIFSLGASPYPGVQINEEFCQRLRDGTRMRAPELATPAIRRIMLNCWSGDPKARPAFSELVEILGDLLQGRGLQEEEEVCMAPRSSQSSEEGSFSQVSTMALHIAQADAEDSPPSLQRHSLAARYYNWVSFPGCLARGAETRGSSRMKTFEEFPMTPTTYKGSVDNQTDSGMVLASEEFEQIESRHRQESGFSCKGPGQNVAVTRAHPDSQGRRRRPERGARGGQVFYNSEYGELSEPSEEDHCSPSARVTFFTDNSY

[3] = system: pFLT3, pcKIT, pS6 in AML blasts; assay: Flow cytometry of phosphoproteins in AML blasts of patients; format: in vivo, human; details: after multiple dosing 50 mg/day; at least three patients (B, C, and E)
Summary of the method: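 Patient blood or marrow samples reached a central lab within 48 h. […] Peripheral CD34+CD11− cells were gated on a 3-laser FACSCanto II. Sampling was predose, day 1, 8, 15 and end of study. Read-out was MEFL.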

EPHB1 = EPHB1 (Homo sapiens, UniProt P54762); assay: Biochemical inhibition profile, EPHB1; details: read-out: Biochemical Inhibition Profile IC50, EPHB1
RET = RET (Homo sapiens, UniProt P07949); assay: Biochemical inhibition profile, RET; details: read-out: Biochemical Inhibition Profile IC50, RET
Sequence of RET (P07949 29-1114): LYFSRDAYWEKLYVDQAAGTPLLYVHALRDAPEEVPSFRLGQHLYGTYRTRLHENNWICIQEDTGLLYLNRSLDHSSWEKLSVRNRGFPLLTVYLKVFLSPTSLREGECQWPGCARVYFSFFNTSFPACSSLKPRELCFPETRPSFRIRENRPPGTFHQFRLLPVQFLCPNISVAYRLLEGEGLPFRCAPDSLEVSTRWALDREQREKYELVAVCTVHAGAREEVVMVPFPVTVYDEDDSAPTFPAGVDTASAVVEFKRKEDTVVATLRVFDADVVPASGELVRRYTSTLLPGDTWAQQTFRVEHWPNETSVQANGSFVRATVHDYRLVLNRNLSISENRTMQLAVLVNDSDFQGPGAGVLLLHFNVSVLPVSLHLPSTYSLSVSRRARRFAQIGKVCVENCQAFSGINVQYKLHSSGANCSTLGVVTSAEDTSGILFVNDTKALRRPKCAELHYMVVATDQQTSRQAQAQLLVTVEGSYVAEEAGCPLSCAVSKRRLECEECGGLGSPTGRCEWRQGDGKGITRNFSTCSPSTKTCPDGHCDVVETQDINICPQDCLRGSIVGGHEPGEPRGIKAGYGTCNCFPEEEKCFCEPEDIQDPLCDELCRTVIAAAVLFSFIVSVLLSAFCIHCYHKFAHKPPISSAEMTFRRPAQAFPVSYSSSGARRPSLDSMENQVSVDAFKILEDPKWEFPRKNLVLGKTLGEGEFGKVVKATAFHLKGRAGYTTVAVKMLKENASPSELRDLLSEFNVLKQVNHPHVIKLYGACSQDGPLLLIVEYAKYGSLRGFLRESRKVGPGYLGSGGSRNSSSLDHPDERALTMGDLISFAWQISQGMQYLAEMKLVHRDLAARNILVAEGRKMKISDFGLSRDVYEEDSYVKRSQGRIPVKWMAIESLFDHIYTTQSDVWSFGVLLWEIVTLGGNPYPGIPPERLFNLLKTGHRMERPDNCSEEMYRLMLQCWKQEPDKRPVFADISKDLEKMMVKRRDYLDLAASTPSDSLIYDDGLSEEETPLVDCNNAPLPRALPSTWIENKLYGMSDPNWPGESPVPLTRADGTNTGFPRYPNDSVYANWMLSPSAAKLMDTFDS

EPHA4 = EPHA4 (Homo sapiens, UniProt P54764); assay: Biochemical inhibition profile, EPHA4; details: read-out: Biochemical Inhibition Profile IC50, EPHA4
EPHB4 [4] = target: T1, EPHB4; details: read-out: Biochemical Inhibition Profile IC50, EPHB4
[5] = QTc assessment in patients with relapsed AML; format: in vivo, human; details: after the single-dose administration, 48-hour follow-up
Summary of the method: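 QTc was corrected by both Bazett and Fridericia formulas and compared with baseline across the 48 h after a single 50 mg oral dose. QTc was set against test-compound plasma concentration. Grade 3 was defined as >500 msec or a rise of >60 msec from baseline, confirmed by 12-lead ECG.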

[6] = also reversible lymphoid necrosis of Peyer's patches, skin depigmentation or whitening of the hair; cited from earlier work
EPHB2 = EPHB2 (Homo sapiens, UniProt P29323); assay: Biochemical inhibition profile, EPHB2; details: read-out: Biochemical Inhibition Profile IC50, EPHB2
VEGF-R3 = VEGF-R3 (Homo sapiens, UniProt P35916); assay: Biochemical inhibition profile, VEGF-R3; details: read-out: Biochemical Inhibition Profile IC50, VEGF-R3
Sequence of VEGF-R3 (P35916 25-1363): as the sequence (P35916 25-1363) above

[7] = system: human ether-à-go-go-related gene (hERG); details: read-out: hERG IC50; ref data on file, Eli Lilly and Company; cited from earlier work
TIE2 = TIE2 (Homo sapiens, UniProt Q02763); assay: Cell-based target inhibition assay, CHO - Clone113, pTIE2; details: read-out: Cell-Based Target Inhibition Assays IC50, pTIE2 pY99, stable over-expression of TIE2
EPHA2 = EPHA2 (Homo sapiens, UniProt P29317); assay: Biochemical inhibition profile, EPHA2; details: read-out: Biochemical Inhibition Profile IC50, EPHA2
FLT3 = FLT3 (Homo sapiens, UniProt P36888); assay: Biochemical inhibition profile, FLT3; details: read-out: Biochemical Inhibition Profile IC50, FLT3

Compound `Cc1cc(-c2ccn3c(-c4ccc(CC(=O)Nc5cccc(C(F)(F)F)c5)c(F)c4)cnc3c2)ccn1` [LY2457546] has a pIC50 [1] of 7.38, a pIC50 (PDGF-Rb) of 7.59 and a pIC50 (RAF) of 6.58. The pIC50 (pERK T202Y204 in HUVEC) was 8.69, the pIC50 (cKIT) was 7.13 and the Antileukemia response (AML blasts; five treated patients, 50 mg/day) was “No medically relevant responses”. The “Leukocyte and blast cell counts” value (AML blasts; one of the five patients (B), through day 10) was “significant but transient decrease”, the pIC50 (EPHB4 [2]) was 8.04 and the “p70S6K percent inhibition at 20 μM” value (p70S6K) was 75.9%. The pIC50 (EPHA1) was 6.21, the pIC50 (EPHA8) was 7.47 and the pIC50 (MV4-11) was 9.47. It also gave a pIC50 (EPHA3) of 7.00, a pIC50 (KDR) of 7.55 and a pIC50 (EPHA5) of 7.97. The pIC50 (FLT4) was 8.81, the “Expression of pFLT3 and pcKIT” value [3] was “reduced expression” and the pIC50 (EPHB1) was 7.67. The pIC50 (RET) was 8.38, the pIC50 (EPHA4) was 6.80 and the pIC50 (EPHB4 [4]) was 7.40. For the same compound, the “QTc prolongation after Bazet and Fridericia corrections” value [5] was “not present”, the “Toxicities in preclinical toxicology studies” value [6] was “reversible bone marrow toxicity, minimal liver inflammation, reversible physeal dysplasia” and the pIC50 (EPHB2) was 7.34. For the same compound, the pIC50 (VEGF-R3) was 7.47, the pIC50 [7] was 6.70 and the pIC50 (TIE2) was 6.78. The pIC50 (EPHA2) was 7.43 and the pIC50 (FLT3) was 8.29.
